# Data from ChEMBL document CHEMBL4138266, “Lysine Analogue of Polymyxin B as a Significant Opportunity for Photodynamic Antimicrobial Chemotherapy” (ACS Med Chem Lett, 2018).
# Calls of active or inactive are those of the source. The rule behind the calls is not given here.
# Columns and labels:
# Pseudomonas aeruginosa [1] = assay: Photobactericidal activity against Pseudomonas aeruginosa CIP76110 irradiated with white light at 4.83 mW/cm2 for 20 hrs; format: functional; conditions: CIP76110, light or radiation study
# In short: (§1)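 Minimal bactericidal concentration (MBC) was determined in tryptic soy medium with log-phase bacteria at 37 °C. Plates were either kept in the dark or given 20 h of white light at 4.83 mW/cm². MBC was taken as the concentration killing 99.99% of bacteria, i.e. a 4-log reduction versus the untreated control.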
# Pseudomonas aeruginosa [2] = assay: Bactericidal activity against Pseudomonas aeruginosa CIP76110 incubated for 30 mins under dark conditions; format: organism-based; conditions: 0.5 h; in short: as §1
# Escherichia coli [3] = assay: Photobactericidal activity against Escherichia coli CIP54.8T irradiated with white light at 4.83 mW/cm2 for 20 hrs; format: functional; conditions: light or radiation study; in short: as §1
# Escherichia coli [4] = assay: Bactericidal activity against Escherichia coli CIP54.8T incubated for 30 mins under dark conditions; format: organism-based; conditions: 0.5 h; in short: as §1
# Staphylococcus aureus [5] = assay: Photobactericidal activity against Staphylococcus aureus pretreated for 30 mins followed by compound wash out with subsequent irradiation with white light at 4.83 mW/cm2; format: functional, organism-based
# In short: (§2)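 Bacteria were pre-incubated with conjugate in 1X PBS (P. aeruginosa at 1 µM), then washed three times with PBS. They were irradiated with white LED light (4.83 mW/cm²; 7 J/cm² corresponds to 24 min) at 37 °C. Survival, as % of initial density, was plotted against cumulative light fluence.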
# Pseudomonas aeruginosa [6] = assay: Photobactericidal activity against Pseudomonas aeruginosa pretreated for 30 mins followed by compound wash out with subsequent irradiation with white light at 4.83 mW/cm2; format: functional, organism-based; in short: as §2
# Staphylococcus aureus [7] = assay: Photobactericidal activity against Staphylococcus aureus CIP76.25 irradiated with white light at 4.83 mW/cm2 for 20 hrs; format: functional; conditions: CIP76.25, light or radiation study; in short: as §1
# Escherichia coli [8] = assay: Photobactericidal activity against Escherichia coli pretreated for 30 mins followed by compound wash out with subsequent irradiation with white light at 4.83 mW/cm2; format: functional, organism-based; in short: as §2
# Pseudomonas aeruginosa [9] = assay: Photobactericidal activity against Pseudomonas aeruginosa assessed as PI-positive and PS-positive cell population at 1 uM incubated for 30 mins followed by 1 washing by propidium iodide staining based flow cytometry; format: functional
# In short: (§3)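 Bacteria were incubated with 1 µM conjugate for 30 min at 37 °C, washed with saline, then stained with propidium iodide (0.01 mg/mL) to assess viability. Samples were analysed by flow cytometry. Q1 is the PI-positive (permeable membrane) population; Q2 is double positive for PI and photosensitizer fluorescence.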
# Pseudomonas aeruginosa [10] = assay: Photobactericidal activity against Pseudomonas aeruginosa assessed as live bacterial cells with membrane integrity loss at 1 uM incubated for 30 mins followed by 1 washing by propidium iodide staining based flow cytometry; format: functional; in short: as §3
# Staphylococcus aureus [11] = assay: Photobactericidal activity against Staphylococcus aureus at 1 uM after 30 mins by confocal laser scanning microscopy; format: functional, organism-based
# In short: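 S. aureus inoculum was suspended in 1 µM conjugate for 30 min at 37 °C, washed three times with PBS, and imaged by confocal laser scanning microscopy at 100X to visualise bacteria-associated fluorescence.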
# NHDF [12] = assay: Cytotoxicity against human NHDF cells assessed as reduction in cell viability at 5 to 5000 nM irradiated with white light at 4.83 mW/cm2 for 2 hrs measured after 24 hrs by MTT assay; format: cell-based; conditions: 5 µM
# NHDF [13] = assay: Cytotoxicity against human NHDF cells assessed as reduction in cell viability at 5 to 5000 nM incubated under dark conditions for 2 hrs measured after 24 hrs by MTT assay; format: cell-based; conditions: 5 µM
# Staphylococcus aureus [14] = assay: Photobactericidal activity against Staphylococcus aureus assessed as dead bacteria with permeable membrane at 1 uM incubated for 30 mins followed by 1 washing by propidium iodide staining based flow cytometry; format: functional; in short: as §3
# Staphylococcus aureus [15] = assay: Photobactericidal activity against Staphylococcus aureus at 10 uM pretreated for 30 mins followed by compound wash out with subsequent irradiation with white light at 4.83 mW/cm2; format: functional, organism-based; in short: as §2
# Escherichia coli [16] = assay: Photobactericidal activity against Escherichia coli at 10 uM pretreated for 30 mins followed by compound wash out with subsequent irradiation with white light at 4.83 mW/cm2; format: functional, organism-based; in short: as §2
# Pseudomonas aeruginosa [17] = assay: Photobactericidal activity against Pseudomonas aeruginosa at 1 uM pretreated for 30 mins followed by compound wash out with subsequent irradiation with white light at 4.83 mW/cm2; format: functional, organism-based; in short: as §2
# Staphylococcus aureus [18] = assay: Photobactericidal activity against Staphylococcus aureus assessed as PI-positive and PS-positive cell population at 1 uM incubated for 30 mins followed by 1 washing by propidium iodide staining based flow cytometry; format: functional; in short: as §3
# Staphylococcus aureus [19] = assay: Photobactericidal activity against Staphylococcus aureus assessed as live bacterial population at 1 uM incubated for 30 mins followed by 1 washing by propidium iodide staining based flow cytometry; format: functional; in short: as §3
# Staphylococcus aureus [20] = assay: Photobactericidal activity against Staphylococcus aureus assessed as live bacterial cells with membrane integrity loss at 1 uM incubated for 30 mins followed by 1 washing by propidium iodide staining based flow cytometry; format: functional; in short: as §3
# Pseudomonas aeruginosa [21] = assay: Photobactericidal activity against Pseudomonas aeruginosa assessed as dead bacteria with permeable membrane at 1 uM incubated for 30 mins followed by 1 washing by propidium iodide staining based flow cytometry; format: functional; in short: as §3
# Pseudomonas aeruginosa [22] = assay: Photobactericidal activity against Pseudomonas aeruginosa assessed as live bacterial population at 1 uM incubated for 30 mins followed by 1 washing by propidium iodide staining based flow cytometry; format: functional; in short: as §3
# Escherichia coli [23] = assay: Photobactericidal activity against Escherichia coli assessed as dead bacteria with permeable membrane at 1 uM incubated for 30 mins followed by 1 washing by propidium iodide staining based flow cytometry; format: functional; in short: as §3
# Escherichia coli [24] = assay: Photobactericidal activity against Escherichia coli assessed as PI-positive and PS-positive cell population at 1 uM incubated for 30 mins followed by 1 washing by propidium iodide staining based flow cytometry; format: functional; in short: as §3
# Escherichia coli [25] = assay: Photobactericidal activity against Escherichia coli assessed as live bacterial population at 1 uM incubated for 30 mins followed by 1 washing by propidium iodide staining based flow cytometry; format: functional; in short: as §3
# Escherichia coli [26] = assay: Photobactericidal activity against Escherichia coli assessed as live bacterial cells with membrane integrity loss at 1 uM incubated for 30 mins followed by 1 washing by propidium iodide staining based flow cytometry; format: functional; in short: as §3
# Staphylococcus aureus [27] = assay: Photobactericidal activity against Staphylococcus aureus assessed as dead bacteria with permeable membrane at 1 uM incubated for 30 mins followed by 3 washings by propidium iodide staining based flow cytometry; format: functional; in short: as §3
# Staphylococcus aureus [28] = assay: Photobactericidal activity against Staphylococcus aureus assessed as PI-positive and PS-positive cell population at 1 uM incubated for 30 mins followed by 3 washings by propidium iodide staining based flow cytometry; format: functional; in short: as §3
# Staphylococcus aureus [29] = assay: Photobactericidal activity against Staphylococcus aureus assessed as live bacterial population at 1 uM incubated for 30 mins followed by 3 washings by propidium iodide staining based flow cytometry; format: functional; in short: as §3
# Staphylococcus aureus [30] = assay: Photobactericidal activity against Staphylococcus aureus assessed as live bacterial cells with membrane integrity loss at 1 uM incubated for 30 mins followed by 3 washings by propidium iodide staining based flow cytometry; format: functional; in short: as §3
# Pseudomonas aeruginosa [31] = assay: Photobactericidal activity against Pseudomonas aeruginosa assessed as dead bacteria with permeable membrane at 1 uM incubated for 30 mins followed by 3 washings by propidium iodide staining based flow cytometry; format: functional; in short: as §3
# Pseudomonas aeruginosa [32] = assay: Photobactericidal activity against Pseudomonas aeruginosa assessed as PI-positive and PS-positive cell population at 1 uM incubated for 30 mins followed by 3 washings by propidium iodide staining based flow cytometry; format: functional; in short: as §3
# Pseudomonas aeruginosa [33] = assay: Photobactericidal activity against Pseudomonas aeruginosa assessed as live bacterial population at 1 uM incubated for 30 mins followed by 3 washings by propidium iodide staining based flow cytometry; format: functional; in short: as §3
# Pseudomonas aeruginosa [34] = assay: Photobactericidal activity against Pseudomonas aeruginosa assessed as live bacterial cells with membrane integrity loss at 1 uM incubated for 30 mins followed by 3 washings by propidium iodide staining based flow cytometry; format: functional; in short: as §3
# Escherichia coli [35] = assay: Photobactericidal activity against Escherichia coli assessed as dead bacteria with permeable membrane at 1 uM incubated for 30 mins followed by 3 washings by propidium iodide staining based flow cytometry; format: functional; in short: as §3
# Escherichia coli [36] = assay: Photobactericidal activity against Escherichia coli assessed as PI-positive and PS-positive cell population at 1 uM incubated for 30 mins followed by 3 washings by propidium iodide staining based flow cytometry; format: functional; in short: as §3
# Escherichia coli [37] = assay: Photobactericidal activity against Escherichia coli assessed as live bacterial population at 1 uM incubated for 30 mins followed by 3 washings by propidium iodide staining based flow cytometry; format: functional; in short: as §3
# Escherichia coli [38] = assay: Photobactericidal activity against Escherichia coli assessed as live bacterial cells with membrane integrity loss at 1 uM incubated for 30 mins followed by 3 washings by propidium iodide staining based flow cytometry; format: functional; in short: as §3
structure (smiles),measurement,setting,value
CCCCCCCC(=O)N[C@@H](CS)C(=O)N[C@H](C(=O)N[C@@H](CCCCN)C(=O)N[C@H]1CCNC(=O)[C@H]([C@@H](C)O)NC(=O)[C@H](CCCCN)NC(=O)[C@H](CCCCN)NC(=O)[C@H](CC(C)C)NC(=O)[C@@H](Cc2ccccc2)NC(=O)[C@H](CCCCN)NC1=O)[C@@H](C)O,MBC,Pseudomonas aeruginosa [1],> 100 µM
same,MBC,Pseudomonas aeruginosa [2],> 100 µM
same,MBC,Escherichia coli [3],50 µM
same,MBC,Escherichia coli [4],50 µM
CCCCCCCC(=O)N[C@@H](CSC1CC(=O)N(CCCCCC(=O)Nc2ccc(-c3c4nc(c(-c5cc[n+](C)cc5)c5ccc([nH]5)c(-c5cc[n+](C)cc5)c5nc(c(-c6cc[n+](C)cc6)c6ccc3[nH]6)C=C5)C=C4)cc2)C1=O)C(=O)N[C@H](C(=O)N[C@@H](CCN)C(=O)N[C@H]1CCNC(=O)[C@H]([C@@H](C)O)NC(=O)[C@H](CCN)NC(=O)[C@H](CCN)NC(=O)[C@H](CC(C)C)NC(=O)[C@@H](Cc2ccccc2)NC(=O)[C@H](CCN)NC1=O)[C@@H](C)O.[I-].[I-].[I-] (some centres not stated),Activity,Staphylococcus aureus [5],Active
same,Activity,Pseudomonas aeruginosa [6],Active
same,MBC,Staphylococcus aureus [7],0.8 µM
same,MBC,Pseudomonas aeruginosa [1],2.5 µM
same,MBC,Pseudomonas aeruginosa [2],10 µM
same,MBC,Escherichia coli [3],0.5 µM
same,MBC,Escherichia coli [4],1.2 to 5 µM
same,Activity,Escherichia coli [8],Active
same,Activity,Pseudomonas aeruginosa [9],80%
same,Activity,Pseudomonas aeruginosa [10],80%
same,Activity,Staphylococcus aureus [11],Active
same,Activity,NHDF [12],Non-Toxic
same,Activity,NHDF [13],Non-Toxic
CCCCCCCC(=O)N[C@@H](CSC1CC(=O)N(CCCCCC(=O)Nc2ccc(-c3c4nc(c(-c5cc[n+](C)cc5)c5ccc([nH]5)c(-c5cc[n+](C)cc5)c5nc(c(-c6cc[n+](C)cc6)c6ccc3[nH]6)C=C5)C=C4)cc2)C1=O)C(=O)N[C@H](C(=O)N[C@@H](CCCCN)C(=O)N[C@H]1CCNC(=O)[C@H]([C@@H](C)O)NC(=O)[C@H](CCCCN)NC(=O)[C@H](CCCCN)NC(=O)[C@H](CC(C)C)NC(=O)[C@@H](Cc2ccccc2)NC(=O)[C@H](CCCCN)NC1=O)[C@@H](C)O.[I-].[I-].[I-] (some centres not stated),Activity,Staphylococcus aureus [14],1.6%
same,MBC,Staphylococcus aureus [7],1.2 µM
same,MBC,Pseudomonas aeruginosa [1],8 µM
same,MBC,Pseudomonas aeruginosa [2],> 100 µM
same,MBC,Escherichia coli [3],0.8 µM
same,MBC,Escherichia coli [4],25 µM
same,Activity,Staphylococcus aureus [15],Active
same,Activity,Escherichia coli [16],Active
same,Activity,Pseudomonas aeruginosa [17],Active
same,Activity,Staphylococcus aureus [18],3.2%
same,Activity,Staphylococcus aureus [19],75.6%
same,Activity,Staphylococcus aureus [20],19.7%
same,Activity,Pseudomonas aeruginosa [21],19.3%
same,Activity,Pseudomonas aeruginosa [9],43.1%
same,Activity,Pseudomonas aeruginosa [22],34.6%
same,Activity,Pseudomonas aeruginosa [10],3%
same,Activity,Escherichia coli [23],1.8%
same,Activity,Escherichia coli [24],14%
same,Activity,Escherichia coli [25],69.7%
same,Activity,Escherichia coli [26],14.6%
same,Activity,Staphylococcus aureus [27],4.4%
same,Activity,Staphylococcus aureus [28],5.8%
same,Activity,Staphylococcus aureus [29],70.8%
same,Activity,Staphylococcus aureus [30],19%
same,Activity,Pseudomonas aeruginosa [31],37.7%
same,Activity,Pseudomonas aeruginosa [32],28.9%
same,Activity,Pseudomonas aeruginosa [33],31.6%
same,Activity,Pseudomonas aeruginosa [34],1.9%
same,Activity,Escherichia coli [35],5.2%
same,Activity,Escherichia coli [36],22.8%
same,Activity,Escherichia coli [37],62.5%
same,Activity,Escherichia coli [38],9.6%
same,Activity,Staphylococcus aureus [11],Active
same,Activity,NHDF [12],Non-Toxic
same,Activity,NHDF [13],Non-Toxic
